Source: ChEMBL document CHEMBL1138900, “2,5-diketopiperazines as potent, selective, and orally bioavailable oxytocin antagonists. 3. Synthesis, pharmacokinetics, and in vivo potency” (J Med Chem, 2006)
≈ marks a conversion by molar mass, not a printed value.

Assays:
[1] = AUC in rat; format: ADME, organism-based; design: concentration or dose not given beside the values; conditions: plasma
Method in brief: (§1)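 Rat pharmacokinetics, n = 4; dosed at 5 mg/kg in 5% DMSO/95% PEG400. AUC in ng·h mL⁻¹, clearance in mL min⁻¹ kg⁻¹, half-life in h.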

[2] = Clearance in dog; format: ADME, organism-based, Canis lupus familiaris; conditions: in vivo
Method in brief: (§2)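 Dog pharmacokinetics, n = 3; dosed at 0.6 mg/kg in 5% DMSO/95% PEG400. AUC reported as ng·h mL⁻¹ and clearance as mL min⁻¹ kg⁻¹.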

[3] = Oral bioavailability in rat; format: ADME, organism-based; conditions: in vivo
[4] = Clearance in rat; format: ADME, organism-based; conditions: in vivo; method in brief: as §1
[5] = Solubility of the compound; format: physicochemical
Method in brief: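 Aqueous solubility (mg mL⁻¹) measured by precipitation followed by HPLC.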

Canis familiaris = test: (§3) Oral bioavailability in dog; format: ADME, organism-based, Canis lupus familiaris; conditions: in vivo
[6] = AUC in dog; format: ADME, organism-based, Canis lupus familiaris; design: concentration or dose not given beside the values; conditions: plasma; method in brief: as §2
Oxytocin receptor [7] = biological target: T1, Oxytocin receptor (Homo sapiens, UniProt P30559); test: Displacement of [3H]oxytocin from human OTR
T1 sequence (P30559 whole entry): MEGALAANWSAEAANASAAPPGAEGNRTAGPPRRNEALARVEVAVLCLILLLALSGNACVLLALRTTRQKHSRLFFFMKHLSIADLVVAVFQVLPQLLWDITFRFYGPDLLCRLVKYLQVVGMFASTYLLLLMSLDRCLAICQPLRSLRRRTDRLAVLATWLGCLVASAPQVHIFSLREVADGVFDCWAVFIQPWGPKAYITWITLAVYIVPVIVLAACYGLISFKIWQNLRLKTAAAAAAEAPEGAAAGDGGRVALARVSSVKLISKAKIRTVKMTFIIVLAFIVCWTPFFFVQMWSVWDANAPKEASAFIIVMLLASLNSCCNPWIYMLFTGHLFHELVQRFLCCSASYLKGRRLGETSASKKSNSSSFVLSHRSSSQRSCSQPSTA

[8] = Lipophilicity, log D by CHI method; format: physicochemical; conditions: read-out: Log D
Method in brief: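 Lipophilicity determined by an HPLC-based method.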

Vasopressin V1a receptor = Vasopressin V1a receptor (Homo sapiens, UniProt P37288); test: Displacement of vasopressin from human V1aR
Chain of Vasopressin V1a receptor (P37288 whole entry): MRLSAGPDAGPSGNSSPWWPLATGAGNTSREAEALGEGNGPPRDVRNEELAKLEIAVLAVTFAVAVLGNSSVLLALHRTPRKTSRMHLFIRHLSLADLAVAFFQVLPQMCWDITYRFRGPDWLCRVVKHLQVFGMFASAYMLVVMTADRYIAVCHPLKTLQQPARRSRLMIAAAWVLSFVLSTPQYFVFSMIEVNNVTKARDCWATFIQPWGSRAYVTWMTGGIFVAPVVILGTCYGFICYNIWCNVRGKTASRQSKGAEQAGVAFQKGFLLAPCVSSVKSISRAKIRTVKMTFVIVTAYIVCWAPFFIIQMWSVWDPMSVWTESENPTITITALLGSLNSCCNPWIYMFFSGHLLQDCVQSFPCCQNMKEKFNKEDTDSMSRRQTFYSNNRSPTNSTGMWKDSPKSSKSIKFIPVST

Cytochrome P450 2C19 = Cytochrome P450 2C19 (Homo sapiens, UniProt P33261); test: Inhibition of CYP450 2C19 transfected in human microsome; format: ADME
Chain of Cytochrome P450 2C19 (P33261 whole entry): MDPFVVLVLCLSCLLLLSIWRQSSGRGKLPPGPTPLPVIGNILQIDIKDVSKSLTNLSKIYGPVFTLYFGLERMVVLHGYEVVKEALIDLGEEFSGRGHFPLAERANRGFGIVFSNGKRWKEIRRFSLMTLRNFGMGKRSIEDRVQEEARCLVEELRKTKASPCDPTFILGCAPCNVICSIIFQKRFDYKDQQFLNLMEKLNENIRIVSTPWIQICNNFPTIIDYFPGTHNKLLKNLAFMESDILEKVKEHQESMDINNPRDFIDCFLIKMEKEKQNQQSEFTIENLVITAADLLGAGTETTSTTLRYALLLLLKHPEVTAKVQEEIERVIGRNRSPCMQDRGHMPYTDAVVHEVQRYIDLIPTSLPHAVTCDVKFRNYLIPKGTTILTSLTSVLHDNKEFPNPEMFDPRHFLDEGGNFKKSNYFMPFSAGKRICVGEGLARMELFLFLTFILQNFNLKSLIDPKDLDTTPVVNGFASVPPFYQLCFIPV
Method in brief: (§4)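 Recombinant human CYP isozymes, with reaction progress followed by fluorogenic substrates; DEF and 7-benzyloxyquinoline used as CYP3A4 substrates. Compounds dissolved at 1.65 mM in DMSO/methanol and serially diluted to give IC50 (μM). A positive control run for each isozyme.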

Oxytocin receptor [9] = biological target: T1, Oxytocin receptor; test: Antagonist activity against human OTR expressed in CHO cells measured as calcium influx by FLIPR assay; format: functional, cell-based
Vasopressin V1b receptor = biological target: T2, Vasopressin V1b receptor (Homo sapiens, UniProt P47901); test: Displacement of vasopressin from human V1bR
T2 sequence (P47901 whole entry): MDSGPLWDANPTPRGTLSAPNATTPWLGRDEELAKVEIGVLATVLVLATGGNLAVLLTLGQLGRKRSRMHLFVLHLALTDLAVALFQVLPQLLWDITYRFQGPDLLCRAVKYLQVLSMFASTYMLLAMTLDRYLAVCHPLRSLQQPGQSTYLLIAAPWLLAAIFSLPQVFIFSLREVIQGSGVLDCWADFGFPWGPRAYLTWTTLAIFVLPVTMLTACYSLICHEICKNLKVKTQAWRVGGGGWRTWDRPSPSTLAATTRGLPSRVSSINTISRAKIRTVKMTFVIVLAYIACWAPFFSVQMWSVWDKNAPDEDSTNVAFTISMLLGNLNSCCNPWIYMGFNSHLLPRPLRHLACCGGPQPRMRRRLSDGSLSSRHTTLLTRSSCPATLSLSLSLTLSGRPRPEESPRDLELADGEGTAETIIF

Vasopressin V2 receptor = Vasopressin V2 receptor (Homo sapiens, UniProt P30518); test: Displacement of vasopressin from human V2R
Chain of Vasopressin V2 receptor (P30518 whole entry): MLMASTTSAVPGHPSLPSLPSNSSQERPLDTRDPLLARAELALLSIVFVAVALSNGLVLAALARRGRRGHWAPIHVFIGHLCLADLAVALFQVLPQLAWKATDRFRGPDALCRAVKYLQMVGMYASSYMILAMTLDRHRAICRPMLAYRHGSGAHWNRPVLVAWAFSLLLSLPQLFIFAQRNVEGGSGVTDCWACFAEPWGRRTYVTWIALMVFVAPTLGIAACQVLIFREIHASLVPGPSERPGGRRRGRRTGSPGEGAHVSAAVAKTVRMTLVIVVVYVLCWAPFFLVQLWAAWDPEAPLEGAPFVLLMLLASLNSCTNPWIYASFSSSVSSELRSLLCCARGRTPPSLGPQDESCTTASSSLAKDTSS

[10] = Half life in dog; format: ADME, organism-based, Canis lupus familiaris; conditions: in vivo
Oxytocin receptor [11] = biological target: T3, Oxytocin receptor (Rattus norvegicus, UniProt P70536); test: Displacement of [3H]oxytocin from rat OTR
T3 sequence (P70536 whole entry): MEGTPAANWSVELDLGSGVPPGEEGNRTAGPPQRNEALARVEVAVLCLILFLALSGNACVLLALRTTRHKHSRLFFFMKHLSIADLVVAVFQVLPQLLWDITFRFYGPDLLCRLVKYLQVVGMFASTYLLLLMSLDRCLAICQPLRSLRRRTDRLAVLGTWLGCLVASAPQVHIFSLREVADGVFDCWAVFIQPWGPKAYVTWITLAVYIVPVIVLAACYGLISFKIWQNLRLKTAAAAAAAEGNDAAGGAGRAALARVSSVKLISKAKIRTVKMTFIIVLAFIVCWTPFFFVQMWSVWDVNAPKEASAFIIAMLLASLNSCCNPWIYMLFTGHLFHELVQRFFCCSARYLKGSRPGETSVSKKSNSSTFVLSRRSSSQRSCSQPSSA

Cytochrome P450 1A2 = biological target: T4, Cytochrome P450 1A2 (Homo sapiens, UniProt P05177); test: Inhibition of CYP450 1A2 transfected in human microsome; format: ADME; method in brief: as §4
T4 sequence (P05177 whole entry): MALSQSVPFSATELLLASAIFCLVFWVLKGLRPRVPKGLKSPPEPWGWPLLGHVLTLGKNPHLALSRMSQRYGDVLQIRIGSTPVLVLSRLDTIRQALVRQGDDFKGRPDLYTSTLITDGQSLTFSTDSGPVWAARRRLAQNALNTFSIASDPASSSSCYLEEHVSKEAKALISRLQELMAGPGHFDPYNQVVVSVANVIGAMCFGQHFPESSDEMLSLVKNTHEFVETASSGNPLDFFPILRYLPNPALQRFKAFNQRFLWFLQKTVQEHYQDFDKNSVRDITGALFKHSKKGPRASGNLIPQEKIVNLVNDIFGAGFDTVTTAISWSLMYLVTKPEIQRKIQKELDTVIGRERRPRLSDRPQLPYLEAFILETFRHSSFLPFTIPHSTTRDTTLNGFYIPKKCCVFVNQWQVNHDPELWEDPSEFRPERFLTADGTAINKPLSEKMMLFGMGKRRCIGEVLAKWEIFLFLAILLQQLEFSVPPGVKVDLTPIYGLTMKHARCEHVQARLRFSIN

[12] = as §3; format: ADME, organism-based, Canis lupus familiaris; conditions: in vivo
[13] = Half life in rat; format: ADME, organism-based; conditions: in vivo; method in brief: as §1
Cytochrome P450 2D6 = Cytochrome P450 2D6 (Homo sapiens, UniProt P10635); test: Inhibition of CYP450 2D6 transfected in human microsome using DEF fluorogenic substrate; format: ADME, microsomes; method in brief: as §4
Chain of Cytochrome P450 2D6 (P10635 whole entry): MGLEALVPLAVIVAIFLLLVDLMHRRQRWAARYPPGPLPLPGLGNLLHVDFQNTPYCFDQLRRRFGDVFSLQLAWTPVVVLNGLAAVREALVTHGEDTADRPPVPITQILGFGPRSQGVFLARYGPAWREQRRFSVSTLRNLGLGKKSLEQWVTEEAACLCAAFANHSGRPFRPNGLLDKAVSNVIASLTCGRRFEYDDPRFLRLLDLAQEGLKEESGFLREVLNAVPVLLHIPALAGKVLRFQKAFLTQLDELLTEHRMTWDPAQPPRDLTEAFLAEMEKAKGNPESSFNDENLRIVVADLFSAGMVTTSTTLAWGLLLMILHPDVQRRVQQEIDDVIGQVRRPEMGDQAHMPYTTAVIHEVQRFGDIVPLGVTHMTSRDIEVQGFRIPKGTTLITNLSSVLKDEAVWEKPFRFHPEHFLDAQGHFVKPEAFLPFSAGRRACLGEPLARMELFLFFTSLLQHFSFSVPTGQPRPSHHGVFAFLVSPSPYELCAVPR

Rattus norvegicus = test: Reduction in oxytocin-induced uterine contraction in iv dosed anaesthetized rat; format: functional, organism-based
Method in brief: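 Anaesthetized rats; uterine contractions elicited by iv oxytocin at a standard dose of 0.3 ug/kg. Test compound then given iv in rising doses (0.1, 0.3, 1 mg/kg) and the fall in contractility recorded. Plasma IC50 taken as the plasma concentration giving 50% inhibition of the response to the standard oxytocin dose.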

[14] = Volume of distribution in dog; format: ADME, organism-based, Canis lupus familiaris; conditions: in vivo, read-out: Vdss
[15] = Volume of distribution in rat; format: ADME, organism-based; conditions: in vivo, read-out: Vdss
Cytochrome P450 2C9 = Cytochrome P450 2C9 (Homo sapiens, UniProt P11712); test: Inhibition of CYP450 2C9 transfected in human microsome; format: ADME; method in brief: as §4
Chain of Cytochrome P450 2C9 (P11712 whole entry): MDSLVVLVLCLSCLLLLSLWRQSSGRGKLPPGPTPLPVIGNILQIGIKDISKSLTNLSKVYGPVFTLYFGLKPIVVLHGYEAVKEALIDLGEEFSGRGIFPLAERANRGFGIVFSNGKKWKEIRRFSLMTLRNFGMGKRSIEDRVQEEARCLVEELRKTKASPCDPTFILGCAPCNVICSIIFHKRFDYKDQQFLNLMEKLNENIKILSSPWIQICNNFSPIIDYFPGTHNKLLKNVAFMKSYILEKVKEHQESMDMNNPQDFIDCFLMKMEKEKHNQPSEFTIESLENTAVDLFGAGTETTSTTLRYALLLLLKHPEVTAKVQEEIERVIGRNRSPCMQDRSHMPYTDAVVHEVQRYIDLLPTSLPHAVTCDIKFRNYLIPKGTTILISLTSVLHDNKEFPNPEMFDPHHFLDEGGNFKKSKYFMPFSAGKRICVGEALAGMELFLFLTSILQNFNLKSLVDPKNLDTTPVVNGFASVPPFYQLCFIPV

Cytochrome P450 3A4 [16] = biological target: T5, Cytochrome P450 3A4 (Homo sapiens, UniProt P08684); test: Inhibition of CYP450 3A4 transfected in human microsome using PPR fluorogenic substrate; format: ADME, microsomes
T5 sequence (P08684 whole entry): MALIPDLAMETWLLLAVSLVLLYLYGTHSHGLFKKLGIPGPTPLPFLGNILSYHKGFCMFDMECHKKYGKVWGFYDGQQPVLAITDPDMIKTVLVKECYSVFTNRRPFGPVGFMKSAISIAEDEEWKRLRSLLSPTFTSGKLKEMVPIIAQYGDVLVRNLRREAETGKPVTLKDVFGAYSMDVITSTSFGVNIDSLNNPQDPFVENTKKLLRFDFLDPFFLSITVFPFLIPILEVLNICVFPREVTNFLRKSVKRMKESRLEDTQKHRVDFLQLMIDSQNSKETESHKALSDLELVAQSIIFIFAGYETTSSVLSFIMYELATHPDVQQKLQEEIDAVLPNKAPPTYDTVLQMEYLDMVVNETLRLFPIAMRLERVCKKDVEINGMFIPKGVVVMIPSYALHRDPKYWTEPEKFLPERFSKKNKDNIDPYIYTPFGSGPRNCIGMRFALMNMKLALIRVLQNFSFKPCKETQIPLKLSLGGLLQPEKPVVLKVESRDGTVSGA

Cytochrome P450 3A4 [17] = biological target: T5, Cytochrome P450 3A4; test: Inhibition of CYP450 3A4 transfected in human microsome using DEF fluorogenic substrate; format: ADME, microsomes; method in brief: as §4
Oxytocin receptor [18] = biological target: T1, Oxytocin receptor; test: […] activity at human OTR expressed in CHO cells assessed as inhibition of oxytocin-induced calcium mobilization by FLIPR assay; format: functional, cell-based

Structure (SMILES)	clearance [2] [mL/min/kg]	bioavailability [3] [%]	clearance [4] [mL/min/kg]	solubility [5] [µg/mL]	AUC [6] [ng·h/mL]	Ki (Oxytocin receptor [7]) [µM]	chromatographic logD [8]	Ki (Vasopressin V1a receptor) [µM]	IC50 (Cytochrome P450 2C19) [µM]	Ki (Oxytocin receptor [9]) [µM]	Ki (Vasopressin V1b receptor) [µM]	Ki (Vasopressin V2 receptor) [µM]	half-life [10] [h]	Ki (Oxytocin receptor [11]) [µM]	IC50 (Cytochrome P450 1A2) [µM]	bioavailability [12] [%]	half-life [13] [h]	IC50 (Cytochrome P450 2D6) [µM]	Activity (Rattus norvegicus) [mg/kg]	Vd [14] [L/kg]	other results
CC(C)C[C@@H]1C(=O)N[C@H](C2Cc3ccccc3C2)C(=O)N1[C@@H](C(=O)NC(C)C)c1ccc(F)cc1F	11	46	36	8 (≈ 16.1 µM)	174	0.00126	3.4	–	–	–	–	–	–	–	–	–	–	–	–	–	AUC [1]: 2880 ng·h/mL; F (Canis familiaris): 13%
CC(C)C[C@@H]1C(=O)N[C@H](C2Cc3ccccc3C2)C(=O)N1[C@@H](C(=O)NC(C)C)c1ccc2occc2c1	6	68	9	–	–	0.001	–	> 6.31	> 100	0.00398	> 6.31	5.01	2.4	0.0631	73	95	2	62	5.4	0.9	Vd [15]: 1.4 L/kg; IC50 (Cytochrome P450 2C9): 3.5 µM; IC50 (Cytochrome P450 3A4 [16]): 4.3 µM; IC50 (Cytochrome P450 3A4 [17]): 2.5 µM
CC(C)C[C@@H]1C(=O)N[C@H](C2Cc3ccccc3C2)C(=O)N1[C@@H](C(=O)N(C)C)c1ccc(F)cc1F	7	53	15	83 (≈ 172 µM)	770	0.000631	3.3	> 6.31	> 100	0.00158	> 6.31	0.316	2.1	0.01	64	51	1.1	> 100	0.22	1.1	IC50 (Oxytocin receptor [18]): 0.0037 µM; IC50 (Rattus norvegicus; Rattus norvegicus): 0.227 µM; Vd [15]: 1.2 L/kg; IC50 (Cytochrome P450 2C9): 49 µM; IC50 (Cytochrome P450 3A4 [16]): 62 µM; IC50 (Cytochrome P450 3A4 [17]): 89 µM
